Data from ChEMBL document CHEMBL4373658, “Scaffold hybridization strategy towards potent hydroxamate-based inhibitors of Flaviviridae viruses and Trypanosoma species” (Medchemcomm, 2019).
pEC50: −log10 of the molar value. The source made the active and inactive calls. No cut-off for these calls is given here.

Columns and labels:
Nonstructural protein 5A = molecular target: T1, Nonstructural protein 5A (Hepatitis C virus, UniProt Q5L478); experiment: Inhibition of HCV genotype 1b NS5A; design: species or system Hepatitis C virus subtype 1b
T1 sequence (Q5L478 whole entry): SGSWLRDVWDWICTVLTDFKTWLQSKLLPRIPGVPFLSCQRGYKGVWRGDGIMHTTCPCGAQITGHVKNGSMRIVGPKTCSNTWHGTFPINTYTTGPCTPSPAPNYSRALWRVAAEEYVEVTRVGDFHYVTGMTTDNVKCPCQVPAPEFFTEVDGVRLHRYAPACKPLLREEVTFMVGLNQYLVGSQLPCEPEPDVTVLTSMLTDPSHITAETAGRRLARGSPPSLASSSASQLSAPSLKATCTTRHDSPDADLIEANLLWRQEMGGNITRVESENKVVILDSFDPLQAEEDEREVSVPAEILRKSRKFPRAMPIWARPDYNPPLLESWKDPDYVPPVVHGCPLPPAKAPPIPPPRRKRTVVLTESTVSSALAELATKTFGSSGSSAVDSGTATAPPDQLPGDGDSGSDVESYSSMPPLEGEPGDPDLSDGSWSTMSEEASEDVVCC

[1] = Cytotoxicity against rat L6 cells assessed as reduction in cell viability incubated for 6 days by resazurin dye based fluorescence assay
Summary of the method: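 Rat skeletal myoblast L6 cells seeded in triplicate at 1 × 10⁴ mL⁻¹ in growth medium containing a range of compound concentrations, 6 days at 37 °C; resazurin added, 8 h further, fluorescence read. CC50 = concentration giving 50% growth inhibition; mean of triplicate experiments ± SEM.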

[2] = Selectivity index, ratio of CC50 for human Huh5.2 cells to EC50 for HCV genotype 4a ED43; type: toxicity; conditions: read-out: Ratio CC50/EC50
Summary of the method: (§1)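 Viability read as intracellular ATP, not MTT: 10^4 Huh5-2 cells/well, after 24 h exposed to compounds 72 h at 37 °C, 5% CO2, lysed, luminescent ATP kit read, ATP normalized to protein. CC50 versus DMSO control via nonlinear regression of log concentration; mean ± SD of three independent experiments in triplicate. SI = CC50/EC50.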

[3] = Cytotoxicity against human HuH5.2 cells assessed as reduction in cell viability incubated for 72 hrs by measuring intracellular ATP levels
Trypanosoma brucei = experiment: Antitrypanosomal activity against Trypanosoma brucei 221 bloodstream form assessed as inhibition of growth incubated for 4 days by resazurin dye based fluorescence assay; type: functional, organism-based; conditions: Trypanosoma brucei, 221, 96 h
[4] = Selectivity index, ratio of CC50 for human Huh5.2 cells to EC50 for HCV genotype 1b Con1; type: toxicity; conditions: read-out: Ratio CC50/EC50; summary of the method: as §1
Trypanosoma cruzi = experiment: Antitrypanosomal activity against Trypanosoma cruzi strain CL Brener epimastigotes form assessed as inhibition of growth incubated for 4 days by resazurin dye based fluorescence assay; type: functional, organism-based; conditions: 96 h
Hepatitis C virus [5] = experiment: Antiviral activity against HCV genotype 4a ED43 infected in human HuH7.5 cells assessed as reduction in viral replication incubated for 3 days by luciferase reporter gene assay; type: functional, organism-based, Hepacivirus hominis; conditions: subtype 4a ED43, Huh7.5, 72 h
Summary of the method: (§2)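 Stable subgenomic replicon cell lines (Huh5-2 HCV 1b Con1 firefly luciferase; Huh7.5-3a S52, Huh7.5-4a ED43; Huh7-D2 DENV2 16681 Renilla luciferase) seeded 1×10^4 cells/well, 24 h at 37 °C, then serial compound dilutions in complete DMEM without G418 for 3 days at 37 °C. Lysate F-Luc or R-Luc (12 μM coelenterazine, pH 7.4 buffer) normalized to Bradford protein, expressed as % of DMSO control. EC50 from nonlinear regression of log concentration.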

[6] = Selectivity index, ratio of CC50 for rat L6 cells to EC50 for Trypanosoma brucei 221 bloodstream form; type: toxicity; conditions: read-out: Ratio CC50/EC50
Summary of the method: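 T. brucei strain 221 bloodstream forms in modified Iscove's medium diluted to 2.5 × 10⁴ mL⁻¹, eight-point concentration curves at 37 °C; resazurin added after 48 h, further 16 h incubation; fluorescence at excitation 545 nm, emission 590 nm. EC50 and EC90 from triplicate experiments. SI = L6 CC50/EC50.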

Hepatitis C virus [7] = experiment: Antiviral activity against HCV genotype 1b Con1 infected in human HuH5.2 cells assessed as reduction in viral replication incubated for 3 days by luciferase reporter gene assay; type: functional, organism-based, Hepacivirus hominis; conditions: subtype 1b Con1, Huh-5-2, 72 h; summary of the method: as §2
[8] = Selectivity index, ratio of CC50 for rat L6 cells to EC50 for Trypanosoma cruzi strain CL Brener epimastigotes; type: toxicity; conditions: read-out: Ratio CC50/EC50
Hepatitis C virus [9] = experiment: Antiviral activity against HCV genotype 4a ED43 infected in human HuH7.5 cells assessed as reduction in viral RNA at 0.01 to 10 uM incubated for 3 days by qRT-PCR analysis; type: functional, organism-based; conditions: Hepacivirus hominis, subtype 4a ED43
Summary of the method: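 Huh7.5-4a replicon cells treated with serial dilutions or DMSO; (+) strand HCV RNA quantified by RT-qPCR, normalized to housekeeping gene YWHAZ mRNA, expressed as percentage of solvent-treated control.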

[10] = molecular target: RNA-directed RNA polymerase (Hepacivirus hominis, UniProt O39930); experiment: Inhibition of HCV genotype 1b NS5B RNA dependent RNA polymerase; design: species or system Hepatitis C virus subtype 1b
RNA-directed RNA polymerase, sequence (O39930 whole entry): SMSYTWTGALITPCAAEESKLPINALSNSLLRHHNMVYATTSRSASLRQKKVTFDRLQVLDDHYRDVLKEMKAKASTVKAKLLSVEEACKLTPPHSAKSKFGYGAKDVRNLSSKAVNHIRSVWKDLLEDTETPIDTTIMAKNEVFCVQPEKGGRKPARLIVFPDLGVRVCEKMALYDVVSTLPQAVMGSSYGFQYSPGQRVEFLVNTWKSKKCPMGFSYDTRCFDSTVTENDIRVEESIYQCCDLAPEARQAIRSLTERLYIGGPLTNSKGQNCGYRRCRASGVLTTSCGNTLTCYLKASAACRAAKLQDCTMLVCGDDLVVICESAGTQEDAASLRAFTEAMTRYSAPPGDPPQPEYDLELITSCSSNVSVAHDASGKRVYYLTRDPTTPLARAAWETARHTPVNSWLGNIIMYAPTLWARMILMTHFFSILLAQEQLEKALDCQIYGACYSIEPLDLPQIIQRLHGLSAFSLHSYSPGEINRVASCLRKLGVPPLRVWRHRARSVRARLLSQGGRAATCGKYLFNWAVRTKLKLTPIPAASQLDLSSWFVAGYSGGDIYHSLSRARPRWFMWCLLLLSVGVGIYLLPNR

[11] = Inhibition of HCV genotype 1b NS3/4A protease; design: species or system Hepatitis C virus subtype 1b
dengue virus type 2 = experiment: Antiviral activity against DENV 2 16681 infected in human HuH7 cells assessed as reduction in viral replication incubated for 3 days by luciferase reporter gene assay; type: functional, organism-based; conditions: Dengue virus, 16681, Huh-7, 72 h; summary of the method: as §2
[12] = Selectivity index, ratio of CC50 for human Huh5.2 cells to EC50 for HCV genotype 3a S52; type: toxicity; conditions: read-out: Ratio CC50/EC50; summary of the method: as §1
[13] = Selectivity index, ratio of CC50 for human Huh5.2 cells to EC50 for DENV2 16681; type: toxicity; conditions: read-out: Ratio CC50/EC50
Hepatitis C virus [14] = experiment: Antiviral activity against HCV genotype 3a S52 infected in human HuH7.5 cells assessed as reduction in viral replication incubated for 3 days by luciferase reporter gene assay; type: functional, organism-based, Hepacivirus hominis; conditions: subtype 3a S52, Huh7.5, 72 h; summary of the method: as §2
Hepatitis C virus [15] = experiment: Antiviral activity against HCV genotype 4a ED43 infected in human HuH7.5 cells assessed as reduction in viral NS5A expression at 2 to 5 uM incubated for 3 days by immunofluorescence assay; type: functional, organism-based; conditions: Hepacivirus hominis, subtype 4a ED43
Summary of the method: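 Huh7.5-4a replicon cells given serial compound dilutions or DMSO; HCV NS5A detected by indirect immunofluorescence, nuclei stained with propidium iodide as viability control, confocal imaging.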

COC(=O)N[C@H](C(=O)N1CCC[C@H]1c1nc(-c2ccc(-c3ccc(-c4c[nH]c([C@@H]5CCCN5C(=O)[C@@H](NC(=O)OC)C(C)C)n4)cc3)cc2)c[nH]1)C(C)C [DACLATASVIR]
pEC50 (Nonstructural protein 5A): 11.70

CN1C(=O)N(CC(=O)NO)C(=O)C12CCc1ccccc12 (stereo unspecified)
CC50 at 144 h [1]: 550000 nM
selectivity ratio [2]: 128
CC50 at 72 h [3]: 26900 nM
pEC50 (Trypanosoma brucei): 5.91
EC90 (Trypanosoma brucei): 1930 nM
selectivity ratio [4]: 19
pEC50 (Trypanosoma cruzi): < 4.52
pEC50 (Hepatitis C virus [5]): 6.68
selectivity ratio [6]: 451
pEC50 (Hepatitis C virus [7]): 5.85

CN1C(=O)N(CC(=O)NO)C(=O)C12CCCc1ccccc12 (stereo unspecified)
CC50 at 144 h [1]: 28200 nM
selectivity ratio [2]: 682
CC50 at 72 h [3]: 143000 nM
pEC50 (Trypanosoma brucei): 5.72
EC90 (Trypanosoma brucei): 4690 nM
selectivity ratio [4]: 99
pEC50 (Trypanosoma cruzi): 4.56
EC90 (Trypanosoma cruzi): 42100 nM
pEC50 (Hepatitis C virus [5]): 6.68
selectivity ratio [8]: 1
Activity (Hepatitis C virus [9]): Active
selectivity ratio [6]: 15
pEC50 (Hepatitis C virus [7]): 5.84

O=C(CN1C(=O)N(Cc2ccccc2)C2(CCc3ccccc32)C1=O)NO (stereo unspecified)
CC50 at 144 h [1]: 6270 nM
selectivity ratio [2]: 54
CC50 at 72 h [3]: 7530 nM
pEC50 (Trypanosoma brucei): 7.00
EC90 (Trypanosoma brucei): 192 nM
selectivity ratio [4]: 34
pEC50 (Trypanosoma cruzi): 5.77
EC90 (Trypanosoma cruzi): 3010 nM
pEC50 (Hepatitis C virus [5]): 6.85
selectivity ratio [8]: 4
selectivity ratio [6]: 62
pEC50 (Hepatitis C virus [7]): 6.66

CC(C)OC(=O)[C@H](C)N[P@](=O)(OC[C@H]1O[C@@H](n2ccc(=O)[nH]c2=O)[C@](C)(F)[C@@H]1O)Oc1ccccc1 [SOFOSBUVIR]
pEC50 [10]: 6.99

CC[C@@H]1[C@@H]2CN(C(=O)[C@H](C(C)(C)C)NC(=O)O[C@@H]3C[C@H]3CCCCC(F)(F)c3nc4ccc(OC)cc4nc3O2)[C@@H]1C(=O)N[C@]1(C(=O)NS(=O)(=O)C2(C)CC2)C[C@H]1C(F)F
pEC50 [11]: 8.48

O=C(CN1C(=O)N(Cc2ccccc2)C2(CCCCc3ccccc32)C1=O)NO (stereo unspecified)
CC50 at 144 h [1]: 7850 nM
selectivity ratio [2]: 45
CC50 at 72 h [3]: 5450 nM
pEC50 (Trypanosoma brucei): 7.89
EC90 (Trypanosoma brucei): 18 nM
selectivity ratio [4]: 5
pEC50 (Trypanosoma cruzi): 6.31
EC90 (Trypanosoma cruzi): 940 nM
pEC50 (Hepatitis C virus [5]): 6.92
selectivity ratio [8]: 16
selectivity ratio [6]: 604
pEC50 (Hepatitis C virus [7]): 6.00

O=C(CN1C(=O)CNC2(CCCCCC2)C1=O)NO
pEC50 (Trypanosoma brucei): 5.73
EC90 (Trypanosoma brucei): 2530 nM

O=C(CN1C(=O)NC2(CCCc3ccccc32)C1=O)NO (stereo unspecified)
pEC50 (dengue virus type 2): 4.21
CC50 at 144 h [1]: 419000 nM
selectivity ratio [2]: > 526
CC50 at 72 h [3]: > 200000 nM
pEC50 (Trypanosoma brucei): 6.15
EC90 (Trypanosoma brucei): 1270 nM
selectivity ratio [4]: > 142
pEC50 (Trypanosoma cruzi): < 4.52
EC90 (Trypanosoma cruzi): > 30000 nM
selectivity ratio [12]: > 84
pEC50 (Hepatitis C virus [5]): 6.42
selectivity ratio [6]: 590
pEC50 (Hepatitis C virus [7]): 5.85
selectivity ratio [13]: > 3
pEC50 (Hepatitis C virus [14]): 5.63

O=C(CN1C(=O)NC2(CCCCc3ccccc32)C1=O)NO (stereo unspecified)
pEC50 (dengue virus type 2): 4.79
CC50 at 144 h [1]: 125000 nM
selectivity ratio [2]: 1980
CC50 at 72 h [3]: 198000 nM
pEC50 (Trypanosoma brucei): 6.40
EC90 (Trypanosoma brucei): 520 nM
Activity (Hepatitis C virus [15]): Active
selectivity ratio [4]: 794
pEC50 (Trypanosoma cruzi): < 4.52
selectivity ratio [12]: 2480
pEC50 (Hepatitis C virus [5]): 7.00
Activity (Hepatitis C virus [9]): Active
selectivity ratio [6]: 313
pEC50 (Hepatitis C virus [7]): 6.60
selectivity ratio [13]: 12
pEC50 (Hepatitis C virus [14]): 7.10

O=C1NC(=O)C2(CCc3ccccc32)N1 (stereo unspecified)
CC50 at 144 h [1]: > 500000 nM
CC50 at 72 h [3]: > 10000 nM
pEC50 (Trypanosoma brucei): < 4.30
pEC50 (Trypanosoma cruzi): < 3.30
pEC50 (Hepatitis C virus [7]): < 5.00

O=C(CN1C(=O)N(Cc2ccccc2)C2(CCCc3ccccc32)C1=O)NO (stereo unspecified)
CC50 at 144 h [1]: 3170 nM
selectivity ratio [2]: 127
CC50 at 72 h [3]: 8900 nM
pEC50 (Trypanosoma brucei): 7.30
EC90 (Trypanosoma brucei): 77 nM
selectivity ratio [4]: 28
pEC50 (Trypanosoma cruzi): 6.02
EC90 (Trypanosoma cruzi): 1710 nM
pEC50 (Hepatitis C virus [5]): 7.15
selectivity ratio [8]: 3
selectivity ratio [6]: 63
pEC50 (Hepatitis C virus [7]): 6.49

O=C(CN1C(=O)NC2(CCc3ccccc32)C1=O)NO (stereo unspecified)
pEC50 (dengue virus type 2): 4.02
CC50 at 144 h [1]: 268000 nM
selectivity ratio [2]: > 345
CC50 at 72 h [3]: > 200000 nM
pEC50 (Trypanosoma brucei): 6.36
EC90 (Trypanosoma brucei): 800 nM
selectivity ratio [4]: > 68
pEC50 (Trypanosoma cruzi): < 4.52
EC90 (Trypanosoma cruzi): > 30000 nM
selectivity ratio [12]: > 67
pEC50 (Hepatitis C virus [5]): 6.24
selectivity ratio [6]: 609
pEC50 (Hepatitis C virus [7]): 5.53
selectivity ratio [13]: > 2
pEC50 (Hepatitis C virus [14]): 5.53

CN1C(=O)N(CC(=O)NO)C(=O)C12CCCCc1ccccc12 (stereo unspecified)
CC50 at 144 h [1]: 16400 nM
selectivity ratio [2]: 1020
CC50 at 72 h [3]: 112000 nM
pEC50 (Trypanosoma brucei): 6.64
EC90 (Trypanosoma brucei): 300 nM
selectivity ratio [4]: 95
pEC50 (Trypanosoma cruzi): 4.97
EC90 (Trypanosoma cruzi): 15300 nM
pEC50 (Hepatitis C virus [5]): 6.96
selectivity ratio [8]: 2
selectivity ratio [6]: 71
pEC50 (Hepatitis C virus [7]): 5.93

COc1c(-c2ccc3cc(NS(C)(=O)=O)ccc3c2)cc(-n2ccc(=O)[nH]c2=O)cc1C(C)(C)C [DASABUVIR]
pEC50 [10]: 8.74

O=C1Cn2c(cc3ccccc32)C(=O)N1O
CC50 at 72 h [3]: > 200000 nM
selectivity ratio [4]: > 1.6
pEC50 (Hepatitis C virus [7]): 3.90
